In one test the target is T1, Oxytocin receptor (Homo sapiens, UniProt P30559).
T1 sequence (P30559 whole entry): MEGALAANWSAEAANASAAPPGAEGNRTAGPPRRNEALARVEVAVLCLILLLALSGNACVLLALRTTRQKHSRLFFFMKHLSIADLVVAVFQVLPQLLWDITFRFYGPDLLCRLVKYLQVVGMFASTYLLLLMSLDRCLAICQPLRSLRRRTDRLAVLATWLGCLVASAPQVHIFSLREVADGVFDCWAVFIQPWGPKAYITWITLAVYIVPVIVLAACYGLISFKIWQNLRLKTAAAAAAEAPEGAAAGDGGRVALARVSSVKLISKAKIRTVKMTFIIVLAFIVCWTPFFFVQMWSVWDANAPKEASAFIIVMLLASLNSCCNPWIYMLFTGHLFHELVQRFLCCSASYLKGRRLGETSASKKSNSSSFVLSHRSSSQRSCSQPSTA
The test is described as follows: Binding affinity for human oxytocin receptor.

In a further test the target is T2, Vasopressin V1b receptor (Homo sapiens, UniProt P47901).
T2 sequence (P47901 whole entry): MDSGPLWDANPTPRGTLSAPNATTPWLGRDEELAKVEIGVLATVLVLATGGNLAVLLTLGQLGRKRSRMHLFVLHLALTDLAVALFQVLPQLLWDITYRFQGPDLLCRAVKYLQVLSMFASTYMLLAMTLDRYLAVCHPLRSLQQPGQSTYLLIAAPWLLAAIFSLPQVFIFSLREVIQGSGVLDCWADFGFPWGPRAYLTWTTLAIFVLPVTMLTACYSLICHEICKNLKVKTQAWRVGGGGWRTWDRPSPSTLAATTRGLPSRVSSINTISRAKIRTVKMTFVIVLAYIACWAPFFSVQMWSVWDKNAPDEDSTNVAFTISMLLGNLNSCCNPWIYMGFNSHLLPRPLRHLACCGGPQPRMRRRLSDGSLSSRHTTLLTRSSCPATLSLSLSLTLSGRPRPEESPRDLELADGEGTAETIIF
Briefly: Binding affinity towards human Vasopressin V1b receptor. An outline of the steps:
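Competition binding on membranes from CHO cells stably expressing one human receptor, butyrate-treated (5 mM, overnight). Radioligands: OT, 200-250 pM [125I]OTA or 120-180 pM [125I]HO-LVA; V1a, 40-60 pM [125I]HO-LVA; V1b, 1-3 nM [3H]AVP. Competitor 1 pM-1 µM; nonspecific with 1 µM unlabeled ligand; 1 h, 30 °C. Ki by nonlinear least-squares, ≥3 experiments in triplicate.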

In the next test the target is Vasopressin V1a receptor (Homo sapiens, UniProt P37288). The test is described as follows: Binding affinity for human Vasopressin V1a receptor.
Sequence of Vasopressin V1a receptor (P37288 whole entry): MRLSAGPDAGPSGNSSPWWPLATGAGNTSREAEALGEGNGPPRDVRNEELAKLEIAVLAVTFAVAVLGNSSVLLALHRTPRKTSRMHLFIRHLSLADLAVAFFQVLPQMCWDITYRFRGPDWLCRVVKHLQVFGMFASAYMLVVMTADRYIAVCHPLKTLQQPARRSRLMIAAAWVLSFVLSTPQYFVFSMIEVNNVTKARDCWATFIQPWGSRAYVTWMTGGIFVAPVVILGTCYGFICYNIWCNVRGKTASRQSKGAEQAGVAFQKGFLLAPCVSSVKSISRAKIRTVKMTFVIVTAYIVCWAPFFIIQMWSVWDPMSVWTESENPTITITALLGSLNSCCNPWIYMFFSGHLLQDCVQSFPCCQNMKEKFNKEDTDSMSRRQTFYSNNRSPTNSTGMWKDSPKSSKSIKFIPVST
The target of the next test is Vasopressin V2 receptor (Homo sapiens, UniProt P30518). The test is described as follows: Binding affinity towards human Vasopressin V2 receptor. In short, it runs like this:
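Human V2 receptor stably expressed in CHO cells, butyrate-treated (5 mM, overnight); membranes at 5-10 µg protein/assay competed against 1-3 nM [3H]AVP. Fluorescent ligand ranged 1 pM-1 µM; nonspecific binding defined with 1 µM unlabeled ligand. Incubation 1 h at 30 °C. Ki from nonlinear least-squares fit of two independent experiments, each run in triplicate.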

The results in this text go back to ChEMBL document CHEMBL1135468 (J Med Chem, 2002).

By Ki is commonly meant a measure of affinity in units of concentration, obtained from inhibition or displacement.

*1 amine or outer side, *2 acyl side, *3 side chain or, on linkers, in order; H or OH if unused. Where a SMILES comes first, the peptide text is derived from it. Bridges are numbered along the chain shown (N, C = ends). [ ]: non-standard residue; d: D form. The star is where a group is joined. 6FAM = O=C1OC2(c3ccc(O)cc3Oc3cc(O)ccc32)c2cc(C(=O)*)ccc21; X1 = O=C([C@@H](O)CS[*:2])[*:1]; Orn = NCCC[C@H](N)C(=O)O; Mpa = O=C(O)CCS

Sequence of Vasopressin V2 receptor (P30518 whole entry): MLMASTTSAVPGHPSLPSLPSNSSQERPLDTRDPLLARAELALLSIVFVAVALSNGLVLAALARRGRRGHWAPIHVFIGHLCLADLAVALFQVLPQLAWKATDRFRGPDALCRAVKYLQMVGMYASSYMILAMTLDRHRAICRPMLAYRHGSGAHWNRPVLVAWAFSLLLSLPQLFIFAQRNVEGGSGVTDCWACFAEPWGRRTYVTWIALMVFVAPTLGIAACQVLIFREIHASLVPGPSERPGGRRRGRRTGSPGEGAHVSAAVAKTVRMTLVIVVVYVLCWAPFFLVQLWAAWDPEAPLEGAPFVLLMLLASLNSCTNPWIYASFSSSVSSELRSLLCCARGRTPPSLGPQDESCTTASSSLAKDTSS

As for `CC[C@H](C)[C@@H]1NC(=O)[C@H](Cc2ccc(O)cc2)NC(=O)[C@@H](O)CSSC[C@@H](C(=O)N2CCC[C@H]2C(=O)N[C@@H](CCCCNC(=O)c2ccc3c(c2)C2(OC3=O)c3ccc(O)cc3Oc3cc(O)ccc32)C(=O)NCC(N)=O)NC(=O)[C@H](CC(N)=O)NC(=O)[C@H]([C@@H](C)O)NC1=O` (YITNCPK(6FAM)G-NH2; linker N-5 via X1), the Ki was 0.32 nM on Oxytocin receptor, 53 nM at Vasopressin V1b receptor, 17.3 nM at Vasopressin V1a receptor and over 10000 nM at Vasopressin V2 receptor.

As for `CC[C@H](C)[C@@H]1NC(=O)[C@H](Cc2ccc(O)cc2)NC(=O)[C@@H](O)CSSC[C@@H](C(=O)N2CCC[C@H]2C(=O)N[C@@H](CCCNC(=O)c2ccc3c(c2)C2(OC3=O)c3ccc(O)cc3Oc3cc(O)ccc32)C(=O)NCC(N)=O)NC(=O)[C@H](CC(N)=O)NC(=O)[C@H]([C@@H](C)O)NC1=O` (YITNCP[Orn](6FAM)G-NH2; linker N-5 via X1), the Ki on Oxytocin receptor was 0.17 nM; on Vasopressin V1b receptor, 87 nM; at Vasopressin V1a receptor, 11.8 nM; at Vasopressin V2 receptor, over 1000 nM.

For the molecule `CC[C@H](C)[C@@H]1NC(=O)[C@H](Cc2ccc(O)cc2)NC(=O)CCSSC[C@@H](C(=O)N2CCC[C@H]2C(=O)N[C@@H](CCCCNC(=O)c2ccc3c(c2)C2(OC3=O)c3ccc(O)cc3Oc3cc(O)ccc32)C(=O)NCC(N)=O)NC(=O)[C@H](CC(N)=O)NC(=O)[C@H]([C@@H](C)O)NC1=O` ([Mpa]YITNCPK(6FAM)G-NH2; disulfide 1-6), the Ki on Oxytocin receptor is 1.8 nM; at Vasopressin V1b receptor, 150 nM; at Vasopressin V1a receptor, 25.5 nM; at Vasopressin V2 receptor, over 10000 nM.

As for `CC[C@H](C)[C@@H]1NC(=O)[C@H](Cc2ccc(O)cc2)NC(=O)CCSSC[C@@H](C(=O)N2CCC[C@H]2C(=O)N[C@@H](CCCNC(=O)c2ccc3c(c2)C2(OC3=O)c3ccc(O)cc3Oc3cc(O)ccc32)C(=O)NCC(N)=O)NC(=O)[C@H](CC(N)=O)NC(=O)[C@H]([C@@H](C)O)NC1=O` ([Mpa]YITNCP[Orn](6FAM)G-NH2; disulfide 1-6), the Ki at Oxytocin receptor is 0.4 nM; at Vasopressin V1b receptor, 282 nM; on Vasopressin V1a receptor, 30 nM; at Vasopressin V2 receptor, over 10000 nM.
